In ChEMBL document CHEMBL3351404, “Structure-Activity Studies Reveal the Oxazinone Ring Is a Determinant of Cytochrome P450 2B6 Activity Toward Efavirenz” (ACS Med Chem Lett, 2014):

Key:
[1] = molecular target: T1, Cytochrome P450 2C19 (Homo sapiens, UniProt P33261); experiment: Drug metabolism assessed as CYP2C19 (unknown origin)-mediated metabolite formation at 10 uM incubated for 60 mins in presence of NADPH by uHPLC-MS/MS method; format: ADME; conditions: 1 h
How it was run: (§1)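 Individual cDNA-expressed human P450s (CYP2B6 in insect microsomes) were incubated separately with each analogue at 10 μM. The enzyme panel covers the major drug-metabolizing P450s. Products were monitored as the metabolites first found in human liver microsome incubations, identified by m/z and retention time.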

[2] = test system: Liver microsome; experiment: Drug metabolism in pooled human liver microsomes assessed as compound formation at 10 uM incubated for 60 mins in presence of NADPH by uHPLC-MS/MS method; format: ADME; conditions: 1 h
How it was run: (§2)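 Metabolite identification in human liver microsome incubations with 10 μM substrate. Products were assigned by m/z (monooxygenated, dihydroxylated, N-dealkylated), uHPLC retention time and MS/MS fragment ions. Parallel incubations in isotopic water located the inserted oxygen from +2 shifts in fragment masses.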

[3] = Retention time of the compound by uHPLC-MS/MS method; format: physicochemical; how it was run: as §2
[4] = molecular target: T2, Cytochrome P450 2B6 (Homo sapiens, UniProt P20813); experiment: (§3) Inhibition of CYP2B6 (unknown origin) assessed as reduction in hydroxybupropion formation at 10 uM incubated for 10 mins by uHPLC-MS/MS method; format: ADME; conditions: 10 min, 10 µM
T2 sequence (P20813 whole entry): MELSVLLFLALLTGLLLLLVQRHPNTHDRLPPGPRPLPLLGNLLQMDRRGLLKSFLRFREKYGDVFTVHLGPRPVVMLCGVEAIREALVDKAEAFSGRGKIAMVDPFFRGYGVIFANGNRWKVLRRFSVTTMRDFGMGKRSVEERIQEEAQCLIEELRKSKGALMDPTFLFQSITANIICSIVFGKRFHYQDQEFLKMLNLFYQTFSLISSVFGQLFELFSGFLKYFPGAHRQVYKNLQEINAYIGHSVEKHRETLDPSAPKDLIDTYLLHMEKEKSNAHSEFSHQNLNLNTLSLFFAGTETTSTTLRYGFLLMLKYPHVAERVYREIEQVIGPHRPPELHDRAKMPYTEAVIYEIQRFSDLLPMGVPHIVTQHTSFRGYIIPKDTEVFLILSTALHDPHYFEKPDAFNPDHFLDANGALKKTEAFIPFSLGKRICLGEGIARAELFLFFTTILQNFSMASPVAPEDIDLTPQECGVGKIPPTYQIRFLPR
How it was run: (§4)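 CYP2B6 insect microsomes were coincubated with the probe substrate bupropion plus test compound at 10 μM. Hydroxybupropion formation was measured and compared with a vehicle control.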

[5] = molecular target: T3, Cytochrome P450 2D6 (Homo sapiens, UniProt P10635); experiment: Drug metabolism assessed as CYP2D6 (unknown origin)-mediated compound formation at 10 uM incubated for 60 mins in presence of NADPH by uHPLC-MS/MS method; format: ADME; conditions: 1 h; how it was run: as §1
T3 sequence (P10635 whole entry): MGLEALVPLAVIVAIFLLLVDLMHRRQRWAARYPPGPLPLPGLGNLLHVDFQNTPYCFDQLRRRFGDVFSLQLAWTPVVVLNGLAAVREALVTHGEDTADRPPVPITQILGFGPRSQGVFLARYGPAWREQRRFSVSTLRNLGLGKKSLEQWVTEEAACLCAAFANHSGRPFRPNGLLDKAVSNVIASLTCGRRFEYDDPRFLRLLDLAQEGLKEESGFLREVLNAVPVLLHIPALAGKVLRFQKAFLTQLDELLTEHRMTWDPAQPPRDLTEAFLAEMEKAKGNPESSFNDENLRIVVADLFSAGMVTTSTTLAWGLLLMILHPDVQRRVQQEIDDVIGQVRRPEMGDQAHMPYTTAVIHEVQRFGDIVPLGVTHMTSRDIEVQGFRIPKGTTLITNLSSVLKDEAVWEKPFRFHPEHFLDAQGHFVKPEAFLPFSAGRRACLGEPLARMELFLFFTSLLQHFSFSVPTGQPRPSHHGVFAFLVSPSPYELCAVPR

[6] = test system: Liver microsome; experiment: Drug metabolism in pooled human liver microsomes assessed as mono-oxygenated metabolite formation at 10 uM incubated for 60 mins in presence of NADPH by uHPLC-MS/MS method; format: ADME; conditions: 1 h; how it was run: as §2
[7] = molecular target: T4, Cytochrome P450 1A2 (Homo sapiens, UniProt P05177); experiment: Drug metabolism assessed as CYP1A2 (unknown origin)-mediated metabolite formation at 10 uM incubated for 60 mins in presence of NADPH by uHPLC-MS/MS method; format: ADME; conditions: 1 h; how it was run: as §1
T4 sequence (P05177 whole entry): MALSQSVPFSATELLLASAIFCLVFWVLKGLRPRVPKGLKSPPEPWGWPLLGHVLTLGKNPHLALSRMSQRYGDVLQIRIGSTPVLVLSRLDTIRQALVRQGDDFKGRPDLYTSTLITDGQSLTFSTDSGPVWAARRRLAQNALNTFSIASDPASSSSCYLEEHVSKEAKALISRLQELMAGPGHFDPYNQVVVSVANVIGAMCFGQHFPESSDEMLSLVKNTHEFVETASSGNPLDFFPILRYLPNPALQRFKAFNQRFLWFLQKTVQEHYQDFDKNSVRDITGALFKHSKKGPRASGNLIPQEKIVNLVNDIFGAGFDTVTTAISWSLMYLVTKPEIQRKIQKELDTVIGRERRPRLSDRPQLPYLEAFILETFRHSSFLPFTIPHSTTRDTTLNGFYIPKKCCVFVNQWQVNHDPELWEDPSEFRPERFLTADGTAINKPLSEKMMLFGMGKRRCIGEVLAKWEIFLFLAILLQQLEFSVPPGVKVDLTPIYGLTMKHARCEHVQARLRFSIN

[8] = molecular target: T1, Cytochrome P450 2C19; experiment: Drug metabolism assessed as CYP2C19 (unknown origin)-mediated compound formation at 10 uM incubated for 60 mins in presence of NADPH by uHPLC-MS/MS method; format: ADME; conditions: 1 h; how it was run: as §1
[9] = molecular target: T4, Cytochrome P450 1A2; experiment: Drug metabolism assessed as CYP1A2 (unknown origin)-mediated compound formation at 10 uM incubated for 60 mins in presence of NADPH by uHPLC-MS/MS method; format: ADME; conditions: 1 h; how it was run: as §1
[10] = molecular target: T2, Cytochrome P450 2B6; experiment: Drug metabolism assessed as CYP2B6 (unknown origin)-mediated metabolite formation at 10 uM incubated for 60 mins in presence of NADPH by uHPLC-MS/MS method; format: ADME; conditions: 1 h; how it was run: as §1
[11] = molecular target: T2, Cytochrome P450 2B6; experiment: Activity of CYP2B6 (unknown origin) assessed as maximum depletion rate constant pre-incubated for 5 mins in presence of NADPH by uHPLC-MS/MS based substrate depletion kinetics assay; format: ADME
How it was run: (§5)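 cDNA-expressed CYP2B6 in insect microsomes. Parent loss was followed over time by substrate depletion, chosen because several metabolites form. Km and maximum depletion rate constant (kdep max, min–1) were derived from depletion kinetics, and Vmax was expressed as pmol/min/pmol P450.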

[12] = molecular target: T5, CYP2B6 (Homo sapiens, UniProt P20813); experiment: Activity of CYP2B6 (unknown origin) pre-incubated for 5 mins in presence of NADPH by uHPLC-MS/MS based substrate depletion kinetics assay; format: ADME; conditions: CYP2B6 enzyme (unknown origin); how it was run: as §5
T5 sequence (P20813 whole entry): T2 sequence (P20813 whole entry)

[13] = molecular target: T2, Cytochrome P450 2B6; experiment: Activity of CYP2B6 (unknown origin) assessed per pmol protein pre-incubated for 5 mins in presence of NADPH by uHPLC-MS/MS based substrate depletion kinetics assay; format: ADME; how it was run: as §5
[14] = molecular target: T6, Cytochrome P450 3A5 (Homo sapiens, UniProt P20815); experiment: Drug metabolism assessed as CYP3A5 (unknown origin)-mediated metabolite formation at 10 uM incubated for 60 mins in presence of NADPH by uHPLC-MS/MS method; conditions: 1 h
Target sequence in this assay (P20815 whole entry, looked up): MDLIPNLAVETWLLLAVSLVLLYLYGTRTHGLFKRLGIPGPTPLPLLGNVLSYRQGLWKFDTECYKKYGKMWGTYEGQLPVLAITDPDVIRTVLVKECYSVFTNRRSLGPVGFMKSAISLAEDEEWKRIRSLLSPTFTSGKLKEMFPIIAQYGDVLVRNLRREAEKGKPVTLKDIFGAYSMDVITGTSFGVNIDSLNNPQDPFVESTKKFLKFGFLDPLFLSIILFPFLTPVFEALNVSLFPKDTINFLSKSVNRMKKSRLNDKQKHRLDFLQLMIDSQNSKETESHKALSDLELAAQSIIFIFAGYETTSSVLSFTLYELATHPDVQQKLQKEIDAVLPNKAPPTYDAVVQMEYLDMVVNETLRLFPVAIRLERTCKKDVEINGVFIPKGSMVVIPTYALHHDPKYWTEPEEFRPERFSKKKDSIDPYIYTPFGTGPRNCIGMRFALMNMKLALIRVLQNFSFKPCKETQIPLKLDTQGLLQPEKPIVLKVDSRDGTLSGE

[15] = molecular target: T5, CYP2B6; experiment: Inhibition of CYP2B6 (unknown origin) assessed as reduction in hydroxybupropion formation by measuring remaining enzyme activity at 10 uM incubated for 10 mins by uHPLC-MS/MS method; format: ADME; conditions: probe bupropion (hydroxybupropion formation), read-out: Activity; how it was run: as §4
[16] = test system: Liver microsome; experiment: Drug metabolism in pooled human liver microsomes assessed as mono-oxygenated metabolite formation at 10 uM incubated for 60 mins in presence of NADPH and using isotopic water by uHPLC-MS/MS method; format: ADME; conditions: 1 h; how it was run: as §2
[17] = test system: Liver microsome; experiment: Drug metabolism in pooled human liver microsomes assessed as metabolite formation at 10 uM incubated for 60 mins in presence of NADPH by uHPLC-MS/MS method; format: ADME; conditions: 1 h; how it was run: as §2
[18] = molecular target: T3, Cytochrome P450 2D6; experiment: Drug metabolism assessed as CYP2D6 (unknown origin)-mediated metabolite formation at 10 uM incubated for 60 mins in presence of NADPH by uHPLC-MS/MS method; format: ADME; conditions: 1 h; how it was run: as §1
[19] = test system: Liver microsome; experiment: Drug metabolism in pooled human liver microsomes assessed as N-dealkylated metabolite formation at 10 uM incubated for 60 mins in presence of NADPH by uHPLC-MS/MS method; format: ADME; conditions: 1 h; how it was run: as §2
[20] = molecular target: T5, CYP2B6; experiment: as §3; format: ADME; conditions: CYP2B6 enzyme (unknown origin), probe bupropion (hydroxybupropion formation); how it was run: as §4
[21] = test system: Liver microsome; experiment: Drug metabolism in pooled human liver microsomes assessed as compound formation at 10 uM incubated for 60 mins in presence of NADPH and using isotopic water by uHPLC-MS/MS method; format: ADME; conditions: 1 h; how it was run: as §2
[22] = molecular target: T6, Cytochrome P450 3A5; experiment: Drug metabolism assessed as CYP3A5 (unknown origin)-mediated compound formation at 10 uM incubated for 60 mins in presence of NADPH by uHPLC-MS/MS method; format: ADME; conditions: 1 h; how it was run: as §1
Target sequence in this assay (P20815 whole entry): as the sequence (P20815 whole entry, looked up) above

[23] = molecular target: T2, Cytochrome P450 2B6; experiment: Drug metabolism assessed as CYP2B6 (unknown origin)-mediated compound formation at 10 uM incubated for 60 mins in presence of NADPH by uHPLC-MS/MS method; format: ADME; conditions: 1 h; how it was run: as §1

T1 sequence (P33261 whole entry): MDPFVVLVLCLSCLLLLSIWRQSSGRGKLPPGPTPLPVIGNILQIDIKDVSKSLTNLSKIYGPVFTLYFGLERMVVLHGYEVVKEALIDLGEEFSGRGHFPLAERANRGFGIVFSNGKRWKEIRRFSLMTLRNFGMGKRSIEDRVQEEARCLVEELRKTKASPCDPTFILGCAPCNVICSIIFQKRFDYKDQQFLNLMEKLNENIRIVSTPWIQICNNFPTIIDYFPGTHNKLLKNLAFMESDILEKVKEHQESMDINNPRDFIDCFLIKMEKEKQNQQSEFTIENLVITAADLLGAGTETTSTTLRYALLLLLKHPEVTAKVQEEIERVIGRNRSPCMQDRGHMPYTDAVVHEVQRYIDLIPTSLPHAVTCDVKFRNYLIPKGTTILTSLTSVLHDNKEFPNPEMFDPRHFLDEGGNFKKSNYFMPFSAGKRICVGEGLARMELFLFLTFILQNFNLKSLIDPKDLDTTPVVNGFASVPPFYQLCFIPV

SMILES: Nc1ccc(Cl)cc1[C@@](O)(C#CC1CC1)C(F)(F)F
- Drug metabolism [1]: metabolite_detected
- Drug metabolism [2]: metabolite_detected
- Retention_time [3]: 7.31 min
- inhibition (INH) [4]: Active
- Drug metabolism [5]: metabolite_detected
- Drug metabolism [6]: metabolite_detected
- Drug metabolism [7]: metabolite_detected
- Drug metabolism [8]: metabolite_detected
- Drug metabolism [9]: metabolite_detected

SMILES: O=C1Nc2ccc(Cl)cc2[C@@](/C=C/C2CC2)(C(F)(F)F)O1
- Drug metabolism [10]: metabolite_detected
- K [11]: 0.0057 min⁻¹
- Km [12]: 0.23 µM
- Vmax [13]: 0.13 pmol/min
- Drug metabolism [14]: metabolite_detected
- Drug metabolism [6]: metabolite_detected
- Drug metabolism [7]: metabolite_detected

SMILES: FC(F)(F)[C@@]1(C#CC2CC2)OCNc2ccc(Cl)cc21
- Drug metabolism [10]: metabolite_detected
- K [11]: 0.14 min⁻¹
- Km [12]: 0.22 µM
- Drug metabolism [1]: metabolite_detected
- Vmax [13]: 3.2 pmol/min
- activity at 10 min, 10 µM [15]: 2%
- Drug metabolism [16]: metabolite_detected
- Drug metabolism [6]: metabolite_detected

SMILES: Nc1ccc(Cl)cc1[C@](O)(C#CC1CC1)C(F)(F)F
- Drug metabolism [1]: metabolite_detected
- Drug metabolism [2]: metabolite_detected
- Retention_time [3]: 7.25 min
- inhibition (INH) [4]: Active
- Drug metabolism [5]: metabolite_detected
- Drug metabolism [6]: metabolite_detected
- Drug metabolism [7]: metabolite_detected
- Drug metabolism [8]: metabolite_detected
- Drug metabolism [9]: metabolite_detected

SMILES: CCCC#CC1(C(F)(F)F)OC(=O)Nc2ccc(Cl)cc21 (racemic)
- Drug metabolism [10]: metabolite_detected
- K [11]: 0.0088 min⁻¹
- Km [12]: 1.1 µM
- Vmax [13]: 0.97 pmol/min
- activity at 10 min, 10 µM [15]: 27%
- Drug metabolism [14]: metabolite_detected
- Drug metabolism [6]: metabolite_detected
- Drug metabolism [7]: metabolite_detected

SMILES: COc1ccc(C(=O)Nc2ccc(Cl)cc2C(O)(C#CC2CC2)C(F)(F)F)cc1 (racemic)
- Drug metabolism [17]: metabolite_detected
- inhibition (INH) [4]: Not Active

SMILES: COc1ccc(CNc2ccc(Cl)cc2[C@](O)(C#CC2CC2)C(F)(F)F)cc1
- Drug metabolism [18]: metabolite_detected
- Drug metabolism [1]: metabolite_detected
- activity at 10 min, 10 µM [15]: 62%
- Drug metabolism [19]: metabolite_detected
- Drug metabolism [7]: metabolite_detected

SMILES: COc1ccc(CNc2ccc(Cl)cc2[C@@](O)(C#CC2CC2)C(F)(F)F)cc1
- Drug metabolism [18]: metabolite_detected
- Drug metabolism [1]: metabolite_detected
- activity at 10 min, 10 µM [15]: 52%
- Drug metabolism [19]: metabolite_detected
- Drug metabolism [7]: metabolite_detected

SMILES: O=C1Nc2ccc(Cl)cc2[C@@](C#CC2CC2)(C(F)(F)F)O1 [EFAVIRENZ]
- K [11]: 0.023 min⁻¹
- Km [12]: 0.45 µM
- Vmax [13]: 1 pmol/min
- inhibition at 10 min, 10 µM [20]: 93%

SMILES: O=C1Nc2ccc(Cl)cc2[C@@](/C=C/C2(O)CC2)(C(F)(F)F)O1
- Drug metabolism [2]: metabolite_detected
- Retention_time [3]: 4.98 min

SMILES: OC1(C#C[C@]2(C(F)(F)F)OCNc3ccc(Cl)cc32)CC1
- Drug metabolism [2]: metabolite_detected
- Retention_time [3]: 5 min
- Drug metabolism [21]: metabolite_detected

SMILES: CCCC#CC1(C(F)(F)F)OC(=O)Nc2c(O)cc(Cl)cc21 (stereo unspecified)
- Drug metabolism [22]: metabolite_detected
- Drug metabolism [2]: metabolite_detected
- Drug metabolism [23]: metabolite_detected
- Retention_time [3]: 6.98 min
- Drug metabolism [9]: metabolite_detected

SMILES: CCC(O)C#CC1(C(F)(F)F)OC(=O)Nc2ccc(Cl)cc21 (stereo unspecified)
- Drug metabolism [2]: metabolite_detected
- Retention_time [3]: 5.6 min

SMILES: CC(O)CC#CC1(C(F)(F)F)OC(=O)Nc2ccc(Cl)cc21 (stereo unspecified)
- Drug metabolism [2]: metabolite_detected
- Retention_time [3]: 5.11 min
